In ChEMBL document CHEMBL1127084, “Synthesis and structure-activity studies of a series of [(hydroxybenzyl)amino]salicylates as inhibitors of EGF receptor-associated tyrosine kinase activity” (J Med Chem, 1993):

How the values were obtained:
[1] = Inhibition of tyrosine kinase activity in ER 22 membrane fraction by competition with the RRSrc peptide using [32P]-gamma ATP as radioligand; format: cell membranes
In short: (§1)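 Enzyme source was membrane fractions of ER 22 cells (CCL 39 cells transfected with EGF receptor). Inhibitors were added at various concentrations and phosphorylation of the peptide was measured.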

[2] = biological target: Epidermal growth factor receptor (Homo sapiens) (UniProt P00533); details: ER22; 20 uM
Chain of Epidermal growth factor receptor (Homo sapiens) (P00533 whole entry): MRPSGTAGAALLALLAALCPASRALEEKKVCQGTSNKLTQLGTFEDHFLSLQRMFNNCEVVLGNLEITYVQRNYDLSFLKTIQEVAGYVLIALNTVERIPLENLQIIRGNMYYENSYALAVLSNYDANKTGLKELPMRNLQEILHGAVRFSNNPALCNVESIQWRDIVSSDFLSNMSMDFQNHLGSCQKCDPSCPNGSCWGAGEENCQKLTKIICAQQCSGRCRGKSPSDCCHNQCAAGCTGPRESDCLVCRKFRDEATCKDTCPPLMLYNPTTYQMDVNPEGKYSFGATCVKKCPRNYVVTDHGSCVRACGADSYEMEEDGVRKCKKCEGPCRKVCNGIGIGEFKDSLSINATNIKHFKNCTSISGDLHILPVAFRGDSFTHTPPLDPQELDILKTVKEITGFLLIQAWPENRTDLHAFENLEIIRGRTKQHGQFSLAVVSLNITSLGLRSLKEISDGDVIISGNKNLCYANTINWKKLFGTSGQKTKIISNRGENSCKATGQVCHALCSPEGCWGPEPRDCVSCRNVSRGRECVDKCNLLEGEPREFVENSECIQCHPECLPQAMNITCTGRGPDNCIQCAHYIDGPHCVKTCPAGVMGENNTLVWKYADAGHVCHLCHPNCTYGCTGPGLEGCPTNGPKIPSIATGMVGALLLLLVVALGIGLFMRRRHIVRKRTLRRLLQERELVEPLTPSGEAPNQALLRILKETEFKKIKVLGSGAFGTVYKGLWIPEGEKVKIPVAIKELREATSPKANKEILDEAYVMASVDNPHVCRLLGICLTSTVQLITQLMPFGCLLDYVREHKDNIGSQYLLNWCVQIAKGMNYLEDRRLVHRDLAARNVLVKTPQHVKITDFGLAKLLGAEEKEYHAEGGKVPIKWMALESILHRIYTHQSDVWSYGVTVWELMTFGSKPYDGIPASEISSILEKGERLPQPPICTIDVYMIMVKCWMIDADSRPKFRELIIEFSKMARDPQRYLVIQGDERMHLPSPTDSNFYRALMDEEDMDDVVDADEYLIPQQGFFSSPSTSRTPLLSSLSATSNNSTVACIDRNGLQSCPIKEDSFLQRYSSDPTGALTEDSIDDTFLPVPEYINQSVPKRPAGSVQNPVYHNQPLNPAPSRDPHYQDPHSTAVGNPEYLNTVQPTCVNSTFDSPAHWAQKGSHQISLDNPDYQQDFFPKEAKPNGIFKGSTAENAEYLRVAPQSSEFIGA

[3] = Inhibition of ER22 EGF-receptor expressing cell membrane tyrosine kinase activity at 100 uM
[4] = biological target: Epidermal growth factor receptor (Homo sapiens) (UniProt P00533); details: ER22; 10 uM
[5] = Inhibition of ER22 EGF-receptor expressing cell membrane tyrosine kinase activity; in short: as §1

Compound	IC50 [1] [µM]	further results
COC(=O)c1cc(/N=C/c2ccc(O)cc2O)ccc1O	> 100	inhibition [2]: 65%
COC(=O)c1cc(NCc2cccc(O)c2)ccc1O		inhibition [3]: 37%
O=C(O)c1cc(/N=C/c2ccccc2O)ccc1O	> 100	
COC(=O)c1cc(/N=C/c2cc(OC)ccc2OC)ccc1O	> 10	inhibition [4]: 14%
COC(=O)c1cc(/N=C/c2ccc(O)cc2)ccc1O	> 10	
COC(=O)c1cc(NCc2ccccc2O)ccc1O	45	
COC(=O)c1cc(/N=C/c2ccccc2O)ccc1O	> 100	
COC(=O)c1cc(NCc2cc(OC)ccc2OC)ccc1O	> 100	inhibition [2]: 18%
COC(=O)c1ccc(/N=C/c2cc(O)ccc2O)cc1O	> 10	
COC(=O)c1cc(NCc2ccc(O)cc2)ccc1O		IC50 [5]: > 10 µM
COC(=O)c1cc(/N=C/c2cc(O)ccc2O)ccc1OC	> 100	
COC(=O)c1cc(/N=C/c2cccc(O)c2)ccc1O	> 100	inhibition [2]: 20%
COC(=O)c1cc(/N=C/c2cc(O)ccc2O)ccc1O	100	
O=C(O)c1cccc(/N=C/c2cc(O)ccc2O)c1	> 10	

The next lines start with results.

IC50 [1] [µM]	Compound	further results
0.2	COC(=O)c1ccc(NCc2cc(O)ccc2O)cc1O	
0.6	COC(=O)c1cc(NCc2cc(O)ccc2O)ccc1O	
5	COC(=O)c1cc(NCc2cc(O)ccc2O)ccc1OC	
1.6	COC(=O)c1cccc(NCc2cc(O)ccc2O)c1	
2.4	O=C(O)c1cccc(NCc2cc(O)ccc2O)c1	
10	COC(=O)c1cc(/N=C/c2ccc(O)c(O)c2)ccc1O	inhibition [2]: 37%
5	O=C(O)c1cc(/N=C/c2cc(O)ccc2O)ccc1O	
25	O=C(O)c1cc(NCc2ccccc2O)ccc1O	
